# PubChem BioAssay AID493236 (Broad Institute, 2011)
# Results filed as inconclusive are left out. The source made the active and inactive calls.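 Rule for the calls: active = luminescence cut by more than half of the full-inhibition control window in a dose series; inconclusive = no clear call, values can overlap the other calls; inactive = signal rising instead of falling, or the rest.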
# System: proteasome chymotrypsin-like activity (human)
# Assay: inhibition of cellular proteasome chymotrypsin-like cleavage – cell-based, U2OS, luminescence, dry powder, set 4, counter-screen for HIF pathway activator project, dose response (AID 493236)
# Details: U2OS cells, Proteasome-Glo chymotrypsin luminescence; series mostly up to 38 µM
# In short: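 test system = U2OS cells | schedule = 24 h plating, 4 h compound, 2 h reagent | compound dosing = 8 concentrations, 3-fold steps | controls = MG132 1 µM positive control, DMSO neutral control | measured by = Proteasome-Glo luminescence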
row,SMILES,outcome
1,Oc1ccc(CN2CCC3CCCCC3C2)c2cccnc12 (configuration not stated),inactive
2,N#CC1(c2ccccc2)CCN(Cc2ccc(O)c3ncccc23)CC1,inactive
